Molecules are shown by their SMILES.

This assay addresses T1, NH(3)-dependent NAD(+) synthetase (Bacillus subtilis (strain 168), UniProt P08164).
T1 sequence (P08164 whole entry): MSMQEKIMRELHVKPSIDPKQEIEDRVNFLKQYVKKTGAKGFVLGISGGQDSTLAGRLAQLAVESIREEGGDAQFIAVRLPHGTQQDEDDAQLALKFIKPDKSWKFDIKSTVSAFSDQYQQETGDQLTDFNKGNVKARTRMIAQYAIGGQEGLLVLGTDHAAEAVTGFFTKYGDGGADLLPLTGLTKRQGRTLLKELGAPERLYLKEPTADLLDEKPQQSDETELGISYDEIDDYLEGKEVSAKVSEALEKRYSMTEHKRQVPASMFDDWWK
Briefly: Inhibitory activity against Bacillus subtilis NAD synthetase. The procedure, abridged: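 Purified recombinant B. subtilis NAD synthetase, 2.0 µg/mL. Coupled assay: the NAD formed is converted to NADH by yeast alcohol dehydrogenase (40 µg/mL) with 1% EtOH. Buffer is 58.5 mM HEPES pH 8.5 with NH4Cl, KCl, MgCl2, 0.1 mM NaAD, 0.2 mM ATP, 0.3% BOG and 2.5% DMSO. ATP starts the reaction, which runs 10 min and is stopped with guanidine·HCl. Read A340 and fluorescence 460 nm minus pre-ATP background. IC50 from % inhibition at six concentrations.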

For `CN[C@@H]1[C@@H](O)[C@@H](O[C@@H]2[C@@H](O)[C@H](O[C@H]3O[C@H]([C@@H](C)NC)CC[C@H]3N)[C@@H](N)C[C@H]2N)OC[C@]1(C)O` [GENTAMICIN], the IC50 is above 1000 nM.

The values above are taken from BindingDB's records for doi:10.1021/jm030003x (University of Alabama At Birmingham, 2003).
